Source: ChEMBL document CHEMBL3351811, “Synthesis of heteroaryl/aryl kojic acid conjugates as stimulators of glucose uptake by GLUT4 translocation” (Eur J Med Chem, 2014)
Active and inactive are the calls of the source. No cut-off for these calls is given here.

Columns and labels:
Type in all cases: cell-based
[1] = target: T1, Solute carrier family 2, facilitated glucose transporter member 4 (Rattus norvegicus) (UniProt P19357); assay: Stimulation of rat GLUT4-mediated glucose uptake in rat L6 cells expressing myc-tagged GLUT4 at 10 uM incubated for 16 hrs by scintillation counting based 2-[3H]DG uptake assay
T1 sequence (whole entry): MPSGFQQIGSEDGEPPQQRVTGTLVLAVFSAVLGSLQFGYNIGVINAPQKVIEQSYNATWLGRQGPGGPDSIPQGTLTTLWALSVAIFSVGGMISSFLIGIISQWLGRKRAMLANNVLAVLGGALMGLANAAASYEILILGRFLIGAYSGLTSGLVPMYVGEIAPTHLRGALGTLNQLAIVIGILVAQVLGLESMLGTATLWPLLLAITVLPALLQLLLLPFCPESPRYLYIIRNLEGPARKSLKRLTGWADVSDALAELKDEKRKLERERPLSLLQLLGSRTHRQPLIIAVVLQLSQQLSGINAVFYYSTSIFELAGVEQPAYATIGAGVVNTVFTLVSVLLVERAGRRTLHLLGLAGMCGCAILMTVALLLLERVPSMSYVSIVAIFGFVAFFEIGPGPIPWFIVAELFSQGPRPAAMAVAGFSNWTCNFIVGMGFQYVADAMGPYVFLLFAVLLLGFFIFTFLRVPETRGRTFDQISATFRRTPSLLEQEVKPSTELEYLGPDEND
Outline: (§1)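 Differentiated L6-GLUT4myc myotubes (2% FBS, 6–7 days after seeding) exposed to compound for 16 h; insulin 100 nM as positive control. Uptake measured 5 min at room temperature in HEPES-buffered saline with 10 µM 2-DG (0.5 µCi/ml 2-[3H]DG), then lysis and scintillation counting. Cytochalasin B (25 µM) background subtracted. Duplicates normalized to total protein; percent stimulation versus control cells.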

[2] = target: T1, Solute carrier family 2, facilitated glucose transporter member 4 (Rattus norvegicus); assay: Stimulation of rat GLUT4-mediated glucose uptake in rat L6 cells expressing myc-tagged GLUT4 incubated for 16 hrs by scintillation counting based 2-[3H]DG uptake assay; outline: as §1
[3] = target: T1, Solute carrier family 2, facilitated glucose transporter member 4 (Rattus norvegicus); assay: Induction of rat GLUT4 translocation in rat L6 cells expressing myc-tagged GLUT4 incubated for 3 hrs by antibody-coupled colourimetric assay
Outline: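 L6-GLUT4myc myotubes, non-permeabilized, treated 3 h with vehicle (DMSO), insulin 100 nM or compound at 5, 10, 25 µM. Fixed in 3% paraformaldehyde 30 min, glycine-quenched, milk-blocked, then anti-myc 1.0 µg/ml 1 h. HRP secondary with o-phenylenediamine read-out at OD 492 nm. Triplicates, three independent experiments; expressed as fold over unstimulated cells.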

[4] = target: T1, Solute carrier family 2, facilitated glucose transporter member 4 (Rattus norvegicus); assay: Stimulation of rat GLUT4-mediated glucose uptake in rat L6 cells expressing myc-tagged GLUT4 at 10 uM incubated for 16 hrs in presence of 1 uM PI3K inhibitor wortmannin by scintillation counting based 2-[3H]DG uptake assay
Outline: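 Differentiated L6-GLUT4myc myotubes treated with compound at 10 µM, with wortmannin (1 µM) present for the final hour. Uptake then measured 5 min at room temperature in HEPES-buffered saline with 10 µM 2-DG (0.5 µCi/ml 2-[3H]DG), followed by lysis and scintillation counting. Cytochalasin B (25 µM) nonspecific uptake subtracted; duplicates normalized to protein, expressed versus control.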

L6 = assay: Toxicity in rat L6 cells expressing myc-tagged rat GLUT4 assessed as inhibition of glucose uptake at 10 uM incubated for 16 hrs by scintillation counting based 2-[3H]DG uptake assay; details: l6, 16 h; outline: as §1

Row | Compound | Activity [1] | Activity [2] | fold change (FC) [1] | Activity [3] | Activity [4] | Activity (L6)
1 | COc1cccc(C(c2oc(CO)cc(=O)c2O)c2c[nH]c3ccccc23)c1OC (stereo not given) |  | Dose-dependent effect | 1.25 | Dose-dependent effect | inactive | 
2 | COc1ccc(C(c2oc(CO)cc(=O)c2O)c2c[nH]c3ccccc23)cc1 (stereo not given) | inactive |  |  |  |  | Toxic
3 | CCCCCCCCC(c1oc(CO)cc(=O)c1O)c1c[nH]c2ccccc12 (stereo not given) | inactive |  |  |  |  | 
4 | O=c1cc(CO)oc(C(c2ccc(F)cc2)c2c[nH]c3ccccc23)c1O (stereo not given) | inactive |  |  |  |  | Toxic
5 | O=c1cc(CO)oc(C(c2ccc(Br)cc2)c2c[nH]c3ccccc23)c1O (stereo not given) | inactive |  |  |  |  | Toxic
6 | CCCCC(c1oc(CO)cc(=O)c1O)c1c[nH]c2ccccc12 (stereo not given) | inactive |  |  |  |  | 
7 | O=c1cc(CO)oc(C(c2ccc(Cl)cc2)c2c[nH]c3ccccc23)c1O (stereo not given) | inactive |  |  |  |  | Toxic
8 | O=c1cc(CO)oc(C(c2ccc3ccccc3c2)c2c[nH]c3ccccc23)c1O (stereo not given) | inactive |  |  |  |  | Toxic
9 | COc1ccc(OC)c(C(c2oc(CO)cc(=O)c2O)c2c[nH]c3ccccc23)c1 (stereo not given) |  | Dose-dependent effect | 1.21 | Dose-dependent effect | inactive | 

The next lines start with results.

Row | Activity [1] | Activity [2] | fold change (FC) [1] | Activity [3] | Activity [4] | Compound | Activity (L6)
10 | inactive |  |  |  |  | Cn1cc(C(c2ccccc2)c2oc(CO)cc(=O)c2O)c2ccccc21 (stereo not given) | 
11 | inactive |  |  |  |  | CCCCCn1cc(C(c2ccccc2)c2oc(CO)cc(=O)c2O)c2ccccc21 (stereo not given) | Toxic
12 | inactive |  |  |  |  | O=c1cc(CO)oc(C(c2ccccc2)c2ccc[nH]2)c1O (stereo not given) | 
13 | inactive |  |  |  |  | O=c1cc(CO)oc(C(c2ccccc2)c2cn(Cc3ccccc3)c3ccccc23)c1O (stereo not given) | Toxic
14 |  |  | 1.34 | Dose-dependent effect | inactive | O=c1cc(CO)oc(C(c2ccccc2)c2ccc(O)cc2)c1O (stereo not given) | 
15 | inactive |  |  |  |  | O=c1cc(CO)oc(C(c2ccccc2)c2csc3ccccc23)c1O (stereo not given) | 
16 | inactive |  |  |  |  | O=c1cc(CO)oc(C(c2ccccc2)c2c[nH]c3ccccc23)c1O (stereo not given) | Toxic
17 | inactive |  |  |  |  | O=c1cc(CO)oc(C(c2ccccc2)c2c(-c3ccccc3)[nH]c3ccccc23)c1O (stereo not given) | Toxic
18 | inactive |  |  |  |  | N#Cc1ccc2[nH]cc(C(c3ccccc3)c3oc(CO)cc(=O)c3O)c2c1 (stereo not given) | 
19 |  |  | 1.21 | Dose-dependent effect | inactive | Cc1ccc(C(c2ccccc2)c2oc(CO)cc(=O)c2O)s1 (stereo not given) | 
20 |  | Dose-dependent effect | 1.25 | Dose-dependent effect | inactive | COc1ccc2[nH]cc(C(c3ccccc3)c3oc(CO)cc(=O)c3O)c2c1 (stereo not given) | 
21 |  | Dose-dependent effect | 1.38 | Dose-dependent effect | inactive | COc1ccc(SC(c2ccccc2)c2oc(CO)cc(=O)c2O)cc1 (stereo not given) | 
22 |  | Dose-dependent effect | 1.33 | Dose-dependent effect | inactive | O=c1cc(CO)oc(C(Sc2ccccc2)c2ccccc2)c1O (stereo not given) | 
